Assay results as given in ChEMBL document CHEMBL2346582, “Guanidino anthrathiophenediones as G-quadruplex binders: uptake, intracellular localization, and anti-Harvey-Ras gene activity in bladder cancer cells” (J Med Chem, 2013).
Active and inactive are the calls of the source. No cut-off for these calls is given here.

Assays:
T-24 [1] = experiment: Cellular uptake in human T24 cells at 0.5 to 10 uM after 8 hrs by flow cytometric analysis; format: ADME, cell-based; details: t-24, 8 h
How it was run: (§1)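 Cells plated at 5 × 10^4 per well and treated next day with ligand at […] for 8 h. Then trypsinized, resuspended in PBS and analysed by flow cytometry (488 nm excitation, FL3 680 nm, log scale), at least 10,000 cells per sample. Uptake read from intrinsic ligand red fluorescence.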

Homo sapiens [2] = organism: Homo sapiens; experiment: Thermal stabilization of human NRAS G-quadruplex FAM-GGGAGGGGCGGGUCUGGG-TAMRA RNA assessed as melting temperature at 1:1 DNA:ligand ratio by FRET assay
How it was run: (§2)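 FRET melting in 50 mM Tris-HCl pH 7.4 with an equimolar ligand:quadruplex ratio (r = 1). Conditions: NRAS RNA and hras-2 in 10 mM KCl; hras-1 in 100 mM KCl, with ΔTM taken from its second transition. Ramp 1 °C/min from 20 to 95 °C after 5 min equilibration. TM and ΔTM (±0.5 K) versus ligand-free quadruplex.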

Homo sapiens [3] = organism: Homo sapiens; experiment: Thermal stabilization of human NRAS G-quadruplex FAM-GGGAGGGGCGGGUCUGGG-TAMRA RNA assessed as change in melting temperature at 1:1 DNA:ligand ratio by FRET assay; how it was run: as §2
NIH3T3 [4] = experiment: Cellular uptake in mouse NIH/3T3 cells assessed as accumulation in nucleoli at 2.5 uM after 4 hrs by propidium iodide staining-based confocal microscopic analysis; format: ADME, cell-based; details: nih3t3, 4 h
How it was run: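 NIH 3T3 cells on coverslips treated with 2.5 μM ligand for 2 or 4 h. Fixed with paraformaldehyde, DRP1 immunostained (FITC), nuclei stained with propidium iodide. Confocal imaging with 543 nm excitation of ligand fluorescence.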

T-24 [5] = experiment: Binding affinity to HRAS quadruplex DNA mutant in human T24 cells assessed as reduction in gene expression at 0.5 to 5 uM treated for 24 hrs prior to transfection measured 72 hrs post transfection by dual-luciferase reporter gene assay relative to control; format: cell-based
How it was run: (§3)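 T24 cells pretreated 24 h with ligand (0.5, 2.5, 5 μM). Then co-transfected with jet-PEI: firefly reporter (250 ng/well), either HRAS promoter wild type, HRAS promoter with 4 point mutations in the quadruplex motifs, or IL-8 promoter, plus CMV-Renilla (10 ng/well). Dual-Glo read 72 h post-transfection. Firefly/Renilla expressed as T/C × 100 relative to untreated cells.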

NIH3T3 [6] = experiment: Cellular uptake in mouse NIH/3T3 cells at 0.5 to 10 uM after 8 hrs by flow cytometric analysis; format: ADME, cell-based; details: nih3t3, 8 h; how it was run: as §1
Homo sapiens [7] = organism: Homo sapiens; experiment: Thermal stabilization of human HRAS1 G-quadruplex FAM-TCGGGTTGCGGGCGCAGGGCACGGGCG-TAMRA DNA assessed as change in melting temperature at 1:1 DNA:ligand ratio by FRET assay; how it was run: as §2
T-24 (human) = experiment: Cell cycle arrest in human T24 cells expressing mutant HRAS assessed as accumulation at G2/M phase at 10 uM after 24 hrs by FACS analysis
T-24 [8] = experiment: Binding affinity to interleukin-8 promoter DNA in human T24 cells at 0.5 to 5 uM treated for 24 hrs prior to transfection measured 72 hrs post transfection by dual-luciferase reporter gene assay relative to control; format: cell-based; details: in the assay text read “5 uM” for “0.5 to 5 uM”; how it was run: as §3
T-24 [9] = experiment: Cellular uptake in human T24 cells assessed as accumulation in nucleoli at 2.5 uM after 2 hrs by propidium iodide staining-based confocal microscopic analysis; format: ADME, cell-based; details: t-24, 2 h
How it was run: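 T24 cells plated (3 × 10^5) on coverslips and treated after 24 h with 2.5 μM ligand for 2 h. Fixed in 3% paraformaldehyde and permeabilized with Triton X-100. Cytoplasm immunostained for DRP1 with FITC secondary; nuclei stained with propidium iodide plus RNase A. Ligand red fluorescence excited at 543 nm; confocal Z-sections at 2 μm intervals.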

[10] = Binding affinity to human NRAS G-quadruplex FAM-GGGAGGGGCGGGUCUGGG-TAMRA RNA assessed as quenching of fluorescence emission by FRET titration assay
How it was run: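 RNA quadruplex, 200 nM, dual-labelled with FAM and TAMRA, in 50 mM Tris-HCl pH 7.4, 10 mM KCl. Titrated with ligand at r = 1–5 ([ligand]/[quadruplex]). The fraction of bound quadruplex was calculated from quenching of fluorescence and fitted to the Hill equation to give KD.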

T-24 [11] = experiment: Cell cycle arrest in human T24 cells assessed as accumulation at G0/G1 phase at 10 uM after 48 to 72 hrs by FACS analysis relative to control; format: functional
How it was run: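 T24 cells treated with 10 μM ligand for 48 or 72 h. Fixed 1 h at 4 °C in 70% ethanol, then stained with propidium iodide 0.05 mg/mL plus RNase A 0.1 mg/mL for 30 min at room temperature. Analysed by FACS (FL2). Phase percentages compared with control by t-test (p < 0.05).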

[12] = Binding affinity to human telomeric G-quadruplex FAM-TTAGGGTTAGGGTTAGGGTTAGGG-TAMRA DNA assessed as quenching of fluorescence emission by FRET titration assay
How it was run: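 FRET titration of 200 nM oligonucleotide dual-labelled at its ends with carboxyfluorescein (donor) and tetramethylrhodamine (acceptor), in 50 mM Tris-HCl with KCl (100 mM for htelo and hras-1, 10 mM for KRAS and hras-2). Ligand binding quenches the emission, mainly the acceptor at 580 nm. The fraction of filled sites was fitted to the Hill equation to give apparent KD and the Hill coefficient.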

HEK293 [13] = experiment: Cytotoxicity against human HEK293 cells expressing wild type HRAS at 1 to 30 uM after 72 hrs by resazurin assay; format: cell-based; details: HEK293, 72 h
How it was run: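 Cells seeded at 3000 per well the day before treatment, grown in DMEM with 10% FBS. Ligand added at 1, 2.5, 5, 10, 20, 30 μM for 72 h. Viability measured by resazurin and expressed as % of untreated cells; mean of three independent measurements. IC50 is the concentration reducing proliferation by 50%.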

Homo sapiens [14] = organism: Homo sapiens; experiment: Thermal stabilization of human HRAS2 G-quadruplex FAM-CGGGGCGGGGCGGGGGCGGGGGCG-TAMRA DNA assessed as as change in melting temperature at 1:4 DNA:ligand ratio by FRET assay
HEK293 [15] = experiment: Cell cycle arrest in human HEK293 cells expressing wild type HRAS assessed as accumulation at G2/M phase at 10 uM after 24 hrs by FACS analysis; format: functional, cell-based
How it was run: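 HEK293 cells (wild-type HRAS) treated with ligand for 24 h. Ethanol-fixed, stained with propidium iodide/RNase A, and analysed by FACS (FL2) for G0/G1, S and G2/M fractions.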

T-24 [16] = experiment: Binding affinity to wild type HRAS quadruplex DNA in human T24 cells assessed as reduction in gene expression at 0.5 to 5 uM treated for 24 hrs prior to transfection measured 72 hrs post transfection by dual-luciferase reporter gene assay relative to control; format: cell-based; set-up: scale not given: the % may be the effect or the level left; how it was run: as §3
T-24 (Homo sapiens) = experiment: Cellular uptake in human T24 cells after 4 hrs by FACS flow cytometric analysis in presence of dynasore; details: t24, 4 h

| SMILES | Drug uptake (T-24 [1]) | Tm (Homo sapiens [2]) | deltaTm (Homo sapiens [3]) | Drug uptake (NIH3T3 [4]) | Activity (T-24 [5]) | Drug uptake (NIH3T3 [6]) | deltaTm (Homo sapiens [7]) | Activity (T-24 (human)) | Activity (T-24 [8]) | Drug uptake (T-24 [9]) | Kd [10] | Activity (T-24 [11]) | Kd [12] | IC50 (HEK293 [13]) | deltaTm (Homo sapiens [14]) | Activity (HEK293 [15]) | Activity (T-24 [16]) | Drug uptake (T-24 (Homo sapiens)) |
| --- | --- | --- | --- | --- | --- | --- | --- | --- | --- | --- | --- | --- | --- | --- | --- | --- | --- | --- |
| N=C(N)NCCCNc1c2c(c(NCCNC(=N)N)c3sccc13)C(=O)c1ccccc1C2=O | Active | 88 °C | 11 K | Active | inactive | Active | 8 K | Active | inactive | Active | 90 nM | 63% | 330 nM | > 30000 nM | 12 K | inactive | – | – |
| N=C(N)NCCCCNc1c2c(c(NCCCCNC(=N)N)c3sccc13)C(=O)c1ccccc1C2=O | Active | > 90 °C | > 13 K | Active | inactive | Active | 7 K | Active | inactive | – | 60 nM | 63% | 180 nM | > 30000 nM | 26 K | inactive | 50% | Active |
| N=C(N)NCCCNc1c2c(c(NCCCNC(=N)N)c3sccc13)C(=O)c1ccccc1C2=O | Active | 88 °C | 11 K | Active | inactive | Active | 5 K | Active | inactive | Active | 110 nM | 63% | 130 nM | > 30000 nM | 17 K | inactive | 50% | Active |
| N=C(N)NCCNc1c2c(c(NCCNC(=N)N)c3sccc13)C(=O)c1ccccc1C2=O | Active | 82 °C | 5 K | Active | inactive | Active | 5 K | Active | inactive | Active | 380 nM | 63% | 150 nM | > 30000 nM | 19 K | inactive | 25% | – |
| N=C(N)NCCCNc1c2c(c(NCCNC(=N)N)c3ccsc13)C(=O)c1ccccc1C2=O | Active | 86 °C | 9 K | – | inactive | Active | 5 K | Active | inactive | Active | 120 nM | 63% | 320 nM | 20000 nM | 17 K | inactive | 25% | Active |
